Data on one compound can be found in ChEMBL document CHEMBL3414463, “Discovery of potent and selective 8-fluorotriazolopyridine c-Met inhibitors” (J Med Chem, 2015).

Each structure is given as a SMILES string.

The nature of data set [1]: Drug metabolism in monkey liver microsomes assessed as formation of (S)-2-(6-(1-(8-fluoro-6-(3-methylisoxazol-5-yl)-[1,2,4]triazolo[4,3-a]pyridin-3-yl)ethyl)quinolin-3-yloxy)acetic acid in presence of NADPH by LC-MS/MS method. Type of data set: ADME, Macaca mulatta. The note with it: rhesus monkey. The procedure, abridged: (§1)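 Compound incubated with NADPH in mouse, rat, dog, monkey or human liver microsomes. Metabolites were identified by accurate mass spectrometry and MS/MS, and selected ion chromatograms were used to build metabolite profiles.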

The target in data set [2] is T1, Hepatocyte growth factor receptor (Homo sapiens, UniProt P08581). Description: Inhibition of HGF-stimulated c-Met autophosphorylation in serum starved human PC3 cells pre-incubated for 1 hr followed by human recombinant HGF stimulation for 10 mins by quantitative electrochemiluminescence immunoassay. In kind it is cell-based, PC-3. In short, it runs like this:
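Serum-starved PC-3 cells (plated in high-glucose DMEM/10% FBS, then 16 h in low-glucose DMEM with 0.1% BSA) were treated with a 10-point inhibitor dilution for 1 h at 37 °C. Cells were then stimulated with 200 ng/mL recombinant human HGF for 10 min and lysed. Phospho-c-Met was captured with biotinylated anti-c-Met and 4G10 by electrochemiluminescence. IC50, n ≥ 2.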

The test system of data set [3] is Liver microsome. Description: Drug metabolism in dog liver microsomes assessed as formation of (S)-2-(6-(1-(8-fluoro-6-(3-methylisoxazol-5-yl)-[1,2,4]triazolo[4,3-a]pyridin-3-yl)ethyl)quinolin-3-yloxy)ethanol in presence of NADPH by LC-MS/MS method. Type of data set: ADME, Canis lupus familiaris. In short, it runs like this:
as §1
On the technique in general: Liver microsomes are vesicles of endoplasmic reticulum, rich in cytochrome P450 enzymes.

The test system of data set [4] is Liver microsome. Briefly: Unbound clearance rat liver microsomes at 1 uM in presence of NADPH by LC-MS/MS method. Type of data set: ADME. The procedure, abridged:
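Aliquots were taken at 0, 10, 20, 30 and 40 min, quenched with an equal volume of acetonitrile, centrifuged and analysed by LC/MS/MS.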

The test system of data set [5] is Rattus norvegicus. Briefly: Clearance in Sprague-Dawley rat at 0.25 mg/kg, iv. The arrangement: dose 0.25 mg/kg, route intravenous. To be noted: in vivo. In kind it is ADME, organism-based.
Data set [6] relates to Mus musculus. Description: Inhibition of human recombinant HGF-stimulated c-Met autophosphorylation in Balb/c mouse assessed as relative phospho c-Met level at 10 mg/kg, po administered as single dose and measured 9 hrs before mouse sacrifice by electrochemiluminescence immunoassay. In kind it is functional. Also on record: scale not given: the % may be the effect or the level left. In short, it runs like this:
(§2)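 Mice received a single 10 mg/kg oral dose. Human recombinant HGF (12 μg) was given IV at 1, 3, 6, 9, 12 or 24 h postdose, and liver was harvested 5 min later. Liver phospho-c-Met was measured by electrochemiluminescent immunoassay. Mean ± SD, n = 3; ANOVA with Bonferroni/Dunn test versus HGF control.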

Data set [7] concerns Liver microsome. Description: Drug metabolism in human liver microsomes assessed as formation of (S)-2-(6-(1-(8-fluoro-6-(3-methylisoxazol-5-yl)-[1,2,4]triazolo[4,3-a]pyridin-3-yl)ethyl)quinolin-3-yloxy)acetic acid in presence of NADPH by LC-MS/MS method. In kind it is ADME. The procedure, abridged:
as §1

Data set [8] concerns Mus musculus. Description: Inhibition of human recombinant HGF-stimulated c-Met autophosphorylation in Balb/c mouse assessed as relative phospho c-Met level at 10 mg/kg, po administered as single dose and measured 1 hr before mouse sacrifice by electrochemiluminescence immunoassay. Type of data set: functional. The arrangement: scale not given: the % may be the effect or the level left. In short, it runs like this:
as §2

A short description of data set [9]: Half life in Sprague-Dawley rat at 0.25 mg/kg, iv. The arrangement: dose 0.25 mg/kg, route intravenous. In kind it is ADME, organism-based. To be noted: in vivo.
The subject of data set [10] is Mus musculus. Description: Inhibition of human recombinant HGF-stimulated c-Met autophosphorylation in Balb/c mouse assessed as relative phospho c-Met level at 10 mg/kg, po administered as single dose and measured 3 hrs before mouse sacrifice by electrochemiluminescence immunoassay. The arrangement: scale not given: the % may be the effect or the level left. Type of data set: functional. In short, it runs like this:
as §2

Data set [11] in a line: Drug metabolism in mouse liver microsomes assessed as formation of (S)-2-(6-(1-(8-fluoro-6-(3-methylisoxazol-5-yl)-[1,2,4]triazolo[4,3-a]pyridin-3-yl)ethyl)quinolin-3-yloxy)acetic acid in presence of NADPH by LC-MS/MS method. Type of data set: ADME. In short, it runs like this:
as §1

Data set [12] addresses T1, Hepatocyte growth factor receptor. Description: Inhibition of recombinant c-Met kinase domain (unknown origin) incubated for 30 mins using gastrin peptide substrate by HTRF assay.
In data set [13] the test system is Liver microsome. Description: Drug metabolism in human liver microsomes assessed as formation of (S)-2-(6-(1-(8-fluoro-6-(3-methylisoxazol-5-yl)-[1,2,4]triazolo[4,3-a]pyridin-3-yl)ethyl)quinolin-3-yloxy)ethanol in presence of NADPH by LC-MS/MS method. Type of data set: ADME. In short, it runs like this:
as §1

In data set [14] the test system is Mus musculus. Briefly: Inhibition of human recombinant HGF-stimulated c-Met autophosphorylation in Balb/c mouse assessed as relative phospho c-Met level at 10 mg/kg, po administered as single dose and measured 12 hrs before mouse sacrifice by electrochemiluminescence immunoassay. Type of data set: functional. The arrangement: scale not given: the % may be the effect or the level left. The procedure, abridged:
as §2

The nature of data set [15]: Oral bioavailability in Sprague-Dawley rat at 2 mg/kg. Type of data set: ADME, organism-based. The note with it: in vivo. In short, it runs like this:
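Male Sprague-Dawley rats given 2.0 mg/kg orally in 2% (w/v) hydroxypropylmethylcellulose, 1% (w/v) Tween 80 in water, pH 2.2 (adjusted with HCl or MSA). Some inhibitors instead used 10% (v/v) dimethylacetamide in the same vehicle.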

Data set [16] in a line: Drug metabolism in mouse liver microsomes assessed as formation of (S)-2-(6-(1-(8-fluoro-6-(3-methylisoxazol-5-yl)-[1,2,4]triazolo[4,3-a]pyridin-3-yl)ethyl)quinolin-3-yloxy)ethanol in presence of NADPH by LC-MS/MS method. In kind it is ADME. The procedure, abridged: as §1
The nature of data set [17]: Volume of distribution at steady state in Sprague-Dawley rat at 0.25 mg/kg, iv. In kind it is ADME, organism-based. Also on record: dose 0.25 mg/kg, route intravenous. The note with it: in vivo, read-out: Vdss. In short, it runs like this: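 Male Sprague-Dawley rats were given a single IV dose of 0.25 mg/kg. The vehicle was DMSO, or for some compounds 20% (w/v) hydroxypropyl β-cyclodextrin in water adjusted to pH 3.5 with MSA. NC marks cases where the terminal disposition rate constant could not be characterized for lack of slope.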

In data set [18] the test system is Liver microsome. Description: Drug metabolism in dog liver microsomes assessed as formation of (S)-2-(6-(1-(8-fluoro-6-(3-methylisoxazol-5-yl)-[1,2,4]triazolo[4,3-a]pyridin-3-yl)ethyl)quinolin-3-yloxy)acetic acid in presence of NADPH by LC-MS/MS method. Type of data set: ADME, Canis lupus familiaris. In short, it runs like this:
as §1

Data set [19] relates to Liver microsome. Description: Drug metabolism in rat liver microsomes assessed as formation of (S)-2-(6-(1-(8-fluoro-6-(3-methylisoxazol-5-yl)-[1,2,4]triazolo[4,3-a]pyridin-3-yl)ethyl)quinolin-3-yloxy)acetic acid in presence of NADPH by LC-MS/MS method. Type of data set: ADME. In short, it runs like this: as §1
Data set [20] concerns Mus musculus. Briefly: Inhibition of human recombinant HGF-stimulated c-Met autophosphorylation in Balb/c mouse assessed as relative phospho c-Met level at 10 mg/kg, po administered as single dose and measured 6 hrs before mouse sacrifice by electrochemiluminescence immunoassay. Type of data set: functional. Also on record: scale not given: the % may be the effect or the level left. In short, it runs like this:
as §2

Data set [21] relates to Mus musculus. Description: Inhibition of human recombinant HGF-stimulated c-Met autophosphorylation in Balb/c mouse assessed as relative phospho c-Met level at 10 mg/kg, po administered as single dose and measured 24 hrs before mouse sacrifice by electrochemiluminescence immunoassay. In kind it is functional. Also on record: scale not given: the % may be the effect or the level left. In short, it runs like this: as §2

Data set [22] is described as follows: Drug metabolism in monkey liver microsomes assessed as formation of (S)-2-(6-(1-(8-fluoro-6-(3-methylisoxazol-5-yl)-[1,2,4]triazolo[4,3-a]pyridin-3-yl)ethyl)quinolin-3-yloxy)ethanol in presence of NADPH by LC-MS/MS method. The note with it: rhesus monkey. Type of data set: ADME, Macaca mulatta. In short, it runs like this: as §1
Data set [23] concerns Rattus norvegicus. Briefly: AUC (0 to infinity) in Sprague-Dawley rat at 0.25 mg/kg, iv. In kind it is ADME, organism-based, Plasma. Also on record: dose 0.25 mg/kg, route intravenous, time infinity. The note with it: in vivo.
Data set [24] has as its system Liver microsome. Briefly: Drug metabolism in rat liver microsomes assessed as formation of (S)-2-(6-(1-(8-fluoro-6-(3-methylisoxazol-5-yl)-[1,2,4]triazolo[4,3-a]pyridin-3-yl)ethyl)quinolin-3-yloxy)ethanol in presence of NADPH by LC-MS/MS method. In kind it is ADME. In short, it runs like this:
as §1

T1 sequence (P08581 whole entry): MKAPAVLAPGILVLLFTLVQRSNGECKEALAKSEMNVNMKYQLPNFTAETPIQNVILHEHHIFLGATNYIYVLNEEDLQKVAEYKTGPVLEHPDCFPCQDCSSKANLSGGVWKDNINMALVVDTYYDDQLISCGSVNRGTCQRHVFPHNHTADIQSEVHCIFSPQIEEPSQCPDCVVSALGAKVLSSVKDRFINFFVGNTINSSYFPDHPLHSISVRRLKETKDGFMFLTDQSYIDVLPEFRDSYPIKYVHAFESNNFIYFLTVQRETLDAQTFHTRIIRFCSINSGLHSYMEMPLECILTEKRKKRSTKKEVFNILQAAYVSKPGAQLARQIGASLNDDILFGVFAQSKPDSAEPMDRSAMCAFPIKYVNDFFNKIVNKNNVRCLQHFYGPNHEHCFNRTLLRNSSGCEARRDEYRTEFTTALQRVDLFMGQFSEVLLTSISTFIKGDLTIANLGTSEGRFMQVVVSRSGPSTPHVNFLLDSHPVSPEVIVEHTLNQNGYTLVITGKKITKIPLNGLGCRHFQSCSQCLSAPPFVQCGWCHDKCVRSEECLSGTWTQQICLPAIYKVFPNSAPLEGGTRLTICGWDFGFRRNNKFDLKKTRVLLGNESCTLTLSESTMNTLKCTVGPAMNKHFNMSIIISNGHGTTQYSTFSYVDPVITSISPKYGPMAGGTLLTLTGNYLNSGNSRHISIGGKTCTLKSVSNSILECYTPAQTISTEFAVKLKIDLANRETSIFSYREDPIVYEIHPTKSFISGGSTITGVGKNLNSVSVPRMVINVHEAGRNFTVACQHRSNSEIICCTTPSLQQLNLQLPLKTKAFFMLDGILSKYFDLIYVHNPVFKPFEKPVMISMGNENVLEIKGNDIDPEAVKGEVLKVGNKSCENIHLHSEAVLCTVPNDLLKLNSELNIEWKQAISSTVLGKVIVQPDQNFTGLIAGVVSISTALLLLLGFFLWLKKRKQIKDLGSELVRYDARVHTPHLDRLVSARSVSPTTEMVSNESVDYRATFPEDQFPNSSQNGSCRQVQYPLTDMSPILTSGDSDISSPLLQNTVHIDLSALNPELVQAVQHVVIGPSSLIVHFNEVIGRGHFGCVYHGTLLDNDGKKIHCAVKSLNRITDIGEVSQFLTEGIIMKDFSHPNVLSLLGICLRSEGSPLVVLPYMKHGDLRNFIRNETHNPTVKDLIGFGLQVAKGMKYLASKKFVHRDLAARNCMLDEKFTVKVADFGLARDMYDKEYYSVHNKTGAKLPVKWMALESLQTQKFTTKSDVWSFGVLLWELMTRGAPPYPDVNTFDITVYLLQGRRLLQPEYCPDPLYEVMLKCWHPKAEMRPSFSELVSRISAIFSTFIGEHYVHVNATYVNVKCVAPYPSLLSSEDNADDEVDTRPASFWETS

On to `COCCOc1cnc2ccc([C@H](C)c3nnc4c(F)cc(-c5cc(C)no5)cn34)cc2c1`, for which the Drug metabolism entry in [1], in [3], in data set [7], in data set [11], in data set [13] and in data set [16] was “metabolite_detected” each time. Also, the Drug metabolism entry in [18], in [19], in data set [22] and in data set [24] was “metabolite_detected” throughout. In addition, the figures for the IC50 in data set [2] and in [12] were 5 nM and 1 nM, respectively. Further, the CL free in [4] amounted to 417 mL/min/kg. This compound also returned a CL in data set [5] of 9.5 mL/min/kg. The Activity was determined as 64% in [6]; 96% in [8]; 99% in data set [10]; 47% in [14]; 94% in [20]; 27% in data set [21]. For the same compound, the half-life (commonly the time in which the quantity being followed falls by half) in data set [9] was 4.2 h. For the same compound, the bioavailability (as a rule, the share of a dose that reaches the circulation, judged against a reference dose that is usually intravenous) in data set [15] came out at 46%. Further, in [17], the Vd was determined as 4.9 L/kg. The AUC (in general, the area under the concentration-time curve, a measure of exposure) in [23] amounted to 3.1 µM·h.
